# Screening data as filed in PubChem.
# SIRT5 block = SIRT5 desuccinylase inhibitors, primary screen, biochemical, fluorescence imaging, single point, set 5. inhibition, % at 15 µM. 1.1% of 330,000 active. AID 652115, 2013. Purified SirT5, succinyl-peptide AMC, trypsin-coupled fluorescence. NAD-dependent protein deacylase sirtuin-5, mitochondrial (Homo sapiens), Q9NXA8; in the data active = inhibition above about 15%
# Target sequence (Q9NXA8 whole entry, looked up): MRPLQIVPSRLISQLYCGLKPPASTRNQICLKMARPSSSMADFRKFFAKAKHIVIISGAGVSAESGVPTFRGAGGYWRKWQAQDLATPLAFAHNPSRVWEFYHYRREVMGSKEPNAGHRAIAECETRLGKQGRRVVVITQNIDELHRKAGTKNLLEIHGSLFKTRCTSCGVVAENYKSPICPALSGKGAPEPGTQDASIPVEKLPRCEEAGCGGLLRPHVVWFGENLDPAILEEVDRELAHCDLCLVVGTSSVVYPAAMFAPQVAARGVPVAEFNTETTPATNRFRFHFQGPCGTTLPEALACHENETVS
# CASP6 VEID inh = human caspase-6 inhibitors, primary screen, biochemical, VEID-R110 fluorescence, single point, set 2; inhibition, % at 12.5 µM; purified caspase-6, Z-VEID-R110 cleavage fluorescence; 0.53% of 350,000 active; AID 686996, 2013; P55212;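 active = mean inhibition across replicates at least about 35%, with every replicate also reaching that limit, limit read from the data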
# NSD2 inh = NSD2 histone methyltransferase inhibitors, primary screen, biochemical, AlphaScreen, single concentration, set 2 | NSD2 peptide methylation, 120 min | inhibition, % at 12.5 µM | 0.54% of 310,000 active; in the data active = inhibition above about 50%
# UCH37 inh = inhibitors of human UCH37 deubiquitinase, primary screen, biochemical, Ub-AMC cleavage, fluorescence. purified proteasome/UCH37. inhibition, % (no concentration beside the values). 0.33% of 330,000 active;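 active = mean inhibition over replicate wells above about 20%, limit read from the data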
# Target sequence (Q9Y5K5 whole entry, looked up): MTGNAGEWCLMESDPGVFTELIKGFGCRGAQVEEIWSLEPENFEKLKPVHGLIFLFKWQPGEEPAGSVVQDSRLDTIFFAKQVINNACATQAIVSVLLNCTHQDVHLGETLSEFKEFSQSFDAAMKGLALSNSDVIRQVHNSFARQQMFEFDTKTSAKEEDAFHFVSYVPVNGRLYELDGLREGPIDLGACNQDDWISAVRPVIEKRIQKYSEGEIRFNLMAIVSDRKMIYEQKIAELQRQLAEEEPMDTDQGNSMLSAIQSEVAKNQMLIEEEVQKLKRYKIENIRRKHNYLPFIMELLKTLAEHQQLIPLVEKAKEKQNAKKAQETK
#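 Material: human UCH37 enzyme supplied as purified proteasome complex. Measure: % inhibition of Ub-AMC cleavage fluorescence. Medium: pH 7.4 Tris-HCl (50 mM) with ovalbumin, ATP-MgCl2, DTT. Times: 30 min preincubation with enzyme, 25 min cleavage at room temperature. Detection: AMC fluorescence intensity at 355/460 nm.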
# FGF22 binding = binders of human FGF22 protein, primary screen, FGF22 synaptogenesis inhibitor project, biophysical, thermal shift, single point; 1.5% of 340,000 active; recombinant FGF22 thermal shift, SYPRO orange fluorescence; percent of sucrose octasulfate shift, DMSO zero; Fibroblast growth factor 22 (Homo sapiens), Q9HCT0; activity (Tm shift, normalised), % at 9.99 µM; AID 651658, 2012;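 active = mean Tm shift, scaled 0 neutral to 100 positive control, at about 1.3% or above, every replicate too, limit read from the data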
# Numbers stand for hits; - = inactive; . = no result shown; ! = not confirmed by another sample. In the library only some 2.6% were active in any assay of this set; here they are far more common.
SMILES,SIRT5 block,CASP6 VEID inh,NSD2 inh,UCH37 inh,FGF22 binding
Cc1cc2cc(CNC(=O)Cc3ccc([N+](=O)[O-])cc3)ccc2n1C,-,-,-,-,44
C[C@H](CO)N1C[C@H](C)[C@H](CN(C)Cc2ccc(C(=O)O)cc2)OCc2ccccc2-c2ccccc2C1=O,-,-,.,.,-
COc1ccccc1CNS(=O)(=O)c1cccs1,88.7,-,-,-,-
COc1ccc(C(=O)/C=C/c2ccc(OCc3ccccc3)cc2)cc1CSCC(=O)O,-,44,-,-,-
CC(C)(C)NC(=O)CCN(N=Cc1ccccc1)C1=NS(=O)(=O)c2ccccc21,.,.,.,-,.
COc1ccc(C(=O)NC(=S)Nc2ccc(CN3CCOCC3)cc2)cc1,-,-,-,-,-
O=C(CCSc1ccccc1)N1CCCC1,-,-,-,-,44
CN1CCN(N=Cc2nc(-c3cccc([N+](=O)[O-])c3)n3ccccc23)CC1,.,.,.,-,.
CC(=O)OCC1=C(C(=O)O)N2C(=O)C(NC(=O)c3ccc(COc4c(C)cccc4Cl)o3)C2SC1 (stereo not given),-,40.5,.,-,-
COc1cnn(-c2ccc(Br)cc2)c(=O)c1SCc1ccccc1,28,-,-,-,-
O=C(O)COc1ccccc1/C=C1\SC(=S)N(NC(=O)c2ccccc2O)C1=O,21.1,-,.,-,.
Cc1ccc(CNC(=O)c2cc3c(C)nc4ccccc4c3o2)cc1,-,-,.,-,-
C[C@@H]1CCCCO[C@@H](CN(C)S(=O)(=O)c2ccc(Cl)cc2)[C@@H](C)CN([C@@H](C)CO)C(=O)c2cc(NC(=O)Nc3ccc(F)cc3)ccc2O1,-,-,.,.,-
CCOC(=O)c1ccc(S(=O)(=O)N2CCN(C(C)=O)CC2)cc1,-,-,-,-,-
NS(=O)(=O)c1ccc(Cl)c(S(N)(=O)=O)c1,-,-,-,.,-
COc1ccc(S(=O)(=O)N(C)C[C@@H]2OCCCC[C@H](C)Oc3ccc(NS(=O)(=O)c4ccccc4)cc3C(=O)N([C@@H](C)CO)C[C@@H]2C)cc1,-,-,.,.,-
O=C(Nc1ccc(Cl)cn1)C1C(c2ccccc2)C1(Cl)Cl (stereo not given),-,-,-,-,44
CCNC(=O)OC[C@H]1O[C@H](C#Cc2ccc(C(C)(C)C)cc2)C=C[C@H]1O,.,-,-,.,-
CNC(=O)C[C@@H]1CC[C@H]2[C@@H](COC[C@H](O)CN2Cc2ccc(Cl)c(Cl)c2)O1,-,-,.,.,-
O=C(N[C@H]1CC[C@H](CCNC(=O)c2ccccc2F)O[C@H]1CO)c1cnccn1,-,-,.,.,-
C[C@@H]1CN([C@H](C)CO)C(=O)c2cc(NC(=O)Nc3ccccc3)ccc2O[C@@H](C)CCCCO[C@H]1CN(C)S(=O)(=O)c1cccs1,-,-,.,.,-
Cc1ccc(S(=O)(=O)CCC(=O)NC2CCCCC2)cc1,-,-,-,-,-
CC(C)(C)c1ccc(C(=O)O/N=C(\N)Cc2cccs2)cc1,34,-,-,.,-
O=C(CCN1C(=O)/C(=C\c2cccs2)SC1=S)Nc1ccc(C(=O)O)cc1,-,-,-,-,-
Cc1ccc(S(=O)(=O)N(C)C[C@@H]2Oc3cc(-c4cccc(F)c4)ccc3S(=O)(=O)N([C@@H](C)CO)C[C@@H]2C)cc1,-,-,.,.,-
SMILES,SIRT5 block,CASP6 VEID inh,NSD2 inh,UCH37 inh,FGF22 binding
N#CC1=C(SCC(=O)NC2CC2)NC(=O)C(C#N)C12CCCCC2 (stereo not given),.,.,-,-,.
C=C(C)CNC(=S)NN=Cc1ccccc1OCC(=O)O,.,.,.,-,.
CN(Cc1ccccc1)C(=O)c1[nH]cnc1C(=O)N[C@@H](Cc1ccccc1)C(=O)OC(C)(C)C,-,-,.,35.3,-
COCC#Cc1cnc2c(c1)C(=O)N([C@H](C)CO)C[C@@H](C)[C@@H](CN(C)C(=O)C1CC1)O2,-,-,.,.,-
Cc1ccc(CNC(=O)CCS(=O)(=O)c2ccc(Br)cc2)cc1,-,-,-,-,-
CC1(C)C2CCC(C2)C1(C)N=C1OC(CCl)CS1 (stereo not given),-,-,-,-,-
CNC(=O)C[C@@H]1CC[C@@H]2[C@H](COC[C@@H](O)CN2C(=O)c2ccc3c(c2)OCO3)O1,-,-,.,.,-
CN(Cc1ccccc1)C(=O)COc1ccc(N(C)S(=O)(=O)c2ccc(F)cc2)cc1,18,-,-,-,-
CCOC(=O)c1sc(NC(=O)CSc2nccn2C)nc1C,16.3,-,-,-,-
Cc1ccc(/C=C2\C(=O)ON=C2c2ccccc2)o1,15,-,-,-,.
O=C(Nc1ccc(Br)cc1F)C1CCCN(S(=O)(=O)c2cnc[nH]2)C1 (stereo not given),.,-,.,-,2.0
CC(C)(C)c1ccc(C#C[C@@H]2C=C[C@H](O)[C@@H](COC(=O)Nc3ccccc3)O2)cc1,.,-,.,.,44.5
CN(C(=O)COC(=O)/C=C/c1cn(-c2ccccc2)nc1-c1ccc2c(c1)OCCO2)C1CCS(=O)(=O)C1 (stereo not given),-,-,-,-,43.3
O=C(CC1CC1)N[C@H]1CC[C@H](CCNS(=O)(=O)c2ccc(Cl)cc2)O[C@@H]1CO,-,-,.,.,-
CNC(=O)COc1ncnc2sccc12,.,.,-,.,.
N#CCCn1nc(-c2ccc(Br)cc2)cc1Nc1ccccc1NC(=O)C(F)(F)F,-,-,-,-,2.5
O=C(C[C@@H]1C[C@@H]2c3cc(NC(=O)Nc4ccccc4F)ccc3O[C@@H]2[C@H](CO)O1)NCc1cc(F)ccc1F,-,-,.,.,-
C[C@@H]1CN([C@@H](C)CO)C(=O)c2cc(NS(=O)(=O)c3ccc(F)cc3)ccc2O[C@@H](C)CCCCO[C@@H]1CN(C)S(=O)(=O)c1cn(C)cn1,-,-,.,.,-
O=C(NC(=S)NCCCN1CCOCC1)c1ccc([N+](=O)[O-])cc1,-,-,-,-,43
CC(C)(C)c1cc(N)n2nc(C(C)(C)C)cc2n1,.,-,-,-,43.9
C#CCOCCOCCOCCNc1nc(N2CCN(C(=O)[C@H](CCCN=C(N)N)n3cc(C(N)[C@@H](C)CC)nn3)CC2)nc(N2CCN(C(=O)[C@H](CCC(=O)O)n3cc([C@@H](N)CCCCN)nn3)CC2)n1 (stereo not given in full),.,-,.,33.3,-
COCCN(C[C@@H]1N[C@@H](CO)[C@@H]1c1ccc(-c2ccc(F)cc2)cc1)C(C)=O,-,-,.,.,-
COc1ccc(S(=O)(=O)N(C)C[C@H]2OCCCC[C@H](C)Oc3ccc(NC(=O)Nc4ccc(F)cc4)cc3C(=O)N([C@H](C)CO)C[C@H]2C)cc1,16.6!,-,.,.,-
C[C@H]1CN([C@@H](C)CO)S(=O)(=O)c2ccc(/C=C/c3ccccc3)cc2O[C@H]1CN(C)C(=O)Nc1cc(F)ccc1F,22,-,.,.,1.8
CN(c1nc2nonc2nc1NC1CC1)C1CCOC1 (stereo not given),-,-,-,-,43
C[C@@H]1C=CCCO[C@]12C(=O)N(Cc1ccccc1C(F)(F)F)c1ccccc12,18.4,-,.,.,-
